Test results published in ChEMBL document CHEMBL1166003, “Triterpene glycosides from Curculigo orchioides and their cytotoxic activity” (J Nat Prod, 2010).
Blank lines part the entries; values can stand above or below the molecule they belong to. The source made the active and inactive calls. The calls are words filed in the database; no cut-off is given here.

How the values were obtained:
[1] = test system: HL-60; test: Cytotoxicity against human HL60 cells at 20 uM after 72 hrs by MTT assay; type: functional, cell-based
[2] = test system: MKN-74; test: Growth inhibition of human MKN74 cells after 48 hrs by SRB assay; type: functional; conditions: MKN-74, 48 h
Procedure, shortened: (§1)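 Part of a 39-line human cancer cell panel, run by a modified NCI method. Cells were plated at suitable density in RPMI 1640 with 5% FBS and left to attach overnight before compound addition. Read-out was GI50.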

[3] = test system: U-251; test: Growth inhibition of human U251 cells after 48 hrs by SRB assay; type: functional; conditions: U-251, 48 h; procedure, shortened: as §1
[4] = test system: OVCAR-3; test: Growth inhibition of human OVCAR-3 cells after 48 hrs by SRB assay; type: functional; conditions: OVCAR-3, 48 h; procedure, shortened: as §1
[5] = test system: SNB-75; test: Growth inhibition of human SNB75 cells after 48 hrs by SRB assay; type: functional; conditions: SNB-75, 48 h; procedure, shortened: as §1
[6] = test system: OVCAR-8; test: Growth inhibition of human OVCAR8 cells after 48 hrs by SRB assay; type: functional; conditions: OVCAR-8, 48 h; procedure, shortened: as §1
[7] = test system: SF-295; test: Growth inhibition of human SF295 cells after 48 hrs by SRB assay; type: functional; conditions: SF-295, 48 h; procedure, shortened: as §1
[8] = test system: NCI-H460; test: Growth inhibition of human NCI-H460 cells after 48 hrs by SRB assay; type: functional; conditions: NCI-H460, 48 h; procedure, shortened: as §1
[9] = test system: SF-539; test: Growth inhibition of human SF539 cells after 48 hrs by SRB assay; type: functional; conditions: SF-539, 48 h; procedure, shortened: as §1
[10] = test system: PC-3; test: Growth inhibition of human PC3 cells after 48 hrs by SRB assay; type: functional; conditions: PC-3, 48 h; procedure, shortened: as §1
[11] = test system: MKN-45; test: Growth inhibition of human MKN45 cells after 48 hrs by SRB assay; type: functional; conditions: MKN-45, 48 h; procedure, shortened: as §1
[12] = test system: SNB-78; test: Growth inhibition of human SNB78 cells after 48 hrs by SRB assay; type: functional; conditions: SNB-78, 48 h; procedure, shortened: as §1
[13] = Growth inhibition of human MKN1 cells after 48 hrs by SRB assay; type: functional; conditions: MKN-1, 48 h; procedure, shortened: as §1
[14] = test system: OVCAR-5; test: Growth inhibition of human OVCAR5 cells after 48 hrs by SRB assay; type: functional; conditions: OVCAR-5, 48 h; procedure, shortened: as §1
[15] = test system: NCI-H23; test: Growth inhibition of human NCI-H23 cells after 48 hrs by SRB assay; type: functional; conditions: NCI-H23, 48 h; procedure, shortened: as §1
[16] = test system: HT-29; test: Growth inhibition of human HT-29 cells after 48 hrs by SRB assay; type: functional; conditions: HT-29, 48 h; procedure, shortened: as §1
[17] = test system: MKN-7; test: Growth inhibition of human MKN7 cells after 48 hrs by SRB assay; type: functional; conditions: MKN-7, 48 h; procedure, shortened: as §1
[18] = test system: DMS-114; test: Growth inhibition of human DMS114 cells after 48 hrs by SRB assay; type: functional; conditions: DMS-114, 48 h; procedure, shortened: as §1
[19] = test system: HL-60; test: Cytotoxicity against human HL60 cells after 72 hrs by MTT assay; type: functional, cell-based; conditions: HL-60, 72 h
Procedure, shortened: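 HL-60 (JCRB 0085) kept in RPMI 1640 with 10% heat-inactivated FBS, penicillin/streptomycin, 37 °C, 5% CO2. Seeded at 4 × 10^4 cells/mL, preincubated 24 h, then dosed from EtOH-H2O (1:1) to final 0.01-20 µg/mL; vehicle-only controls. After 72 h, modified MTT read-out: MTT 4 h, centrifugation, formazan dissolved in DMSO, A550. Triplicate; IC50 taken as 50% reduction of viable cells.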

[20] = test system: LOX IMVI; test: Growth inhibition of human LOXIMVI cells after 48 hrs by SRB assay; type: functional; procedure, shortened: as §1
[21] = test system: SK-OV-3; test: Growth inhibition of human SKOV3 cells after 48 hrs by SRB assay; type: functional; conditions: SK-OV-3, 48 h; procedure, shortened: as §1
[22] = test system: HCT-116; test: Growth inhibition of human HCT116 cells after 48 hrs by SRB assay; type: functional; conditions: HCT-116, 48 h; procedure, shortened: as §1
[23] = test system: A549; test: Growth inhibition of human A549 cells after 48 hrs by SRB assay; type: functional; conditions: A549, 48 h; procedure, shortened: as §1
[24] = test system: ACHN; test: Growth inhibition of human ACHN cells after 48 hrs by SRB assay; type: functional; procedure, shortened: as §1
[25] = test system: MDA-MB-231; test: Growth inhibition of human MDA-MB-231 cells after 48 hrs by SRB assay; type: functional; conditions: MDA-MB-231, 48 h; procedure, shortened: as §1
[26] = test system: HCT-15; test: Growth inhibition of human HCT15 cells after 48 hrs by SRB assay; type: functional; conditions: HCT-15, 48 h; procedure, shortened: as §1
[27] = test system: KM12; test: Growth inhibition of human KM12 cells after 48 hrs by SRB assay; type: functional; conditions: KM12, 48 h; procedure, shortened: as §1
[28] = Growth inhibition of human HBC5 cells after 48 hrs by SRB assay; type: functional; conditions: HBC5, 48 h; procedure, shortened: as §1
[29] = test system: DMS-273; test: Growth inhibition of human DMS273 cells after 48 hrs by SRB assay; type: functional; conditions: DMS-273, 48 h; procedure, shortened: as §1
[30] = test system: MCF7; test: Growth inhibition of human MCF7 cells after 48 hrs by SRB assay; type: functional; conditions: MCF7, 48 h; procedure, shortened: as §1
[31] = test system: MKN-28; test: Growth inhibition of human MKN28 cells after 48 hrs by SRB assay; type: functional; conditions: MKN-28, 48 h; procedure, shortened: as §1
[32] = test system: DU-145; test: Growth inhibition of human DU145 cells after 48 hrs by SRB assay; type: functional; conditions: DU-145, 48 h; procedure, shortened: as §1
[33] = test system: St-4; test: Growth inhibition of human St-4 cells after 48 hrs by SRB assay; type: functional; conditions: St-4, 48 h; procedure, shortened: as §1
[34] = Growth inhibition of human HBC4 cells after 48 hrs by SRB assay; type: functional; conditions: HBC4, 48 h; procedure, shortened: as §1
[35] = test system: NCI-H226; test: Growth inhibition of human NCI-H226 cells after 48 hrs by SRB assay; type: functional; conditions: NCI-H226, 48 h; procedure, shortened: as §1
[36] = Growth inhibition of human RXF631L cells after 48 hrs by SRB assay; type: functional; conditions: RXF 631, 48 h; procedure, shortened: as §1
[37] = test system: OVCAR-4; test: Growth inhibition of human OVCAR4 cells after 48 hrs by SRB assay; type: functional; conditions: OVCAR-4, 48 h; procedure, shortened: as §1
[38] = test system: SF-268; test: Growth inhibition of human SF268 cells after 48 hrs by SRB assay; type: functional; conditions: SF-268, 48 h; procedure, shortened: as §1
[39] = test system: HCC 2998; test: Growth inhibition of human HCC2998 cells after 48 hrs by SRB assay; type: functional; conditions: HCC 2998, 48 h; procedure, shortened: as §1
[40] = Growth inhibition of human BSY1 cells after 48 hrs by SRB assay; type: functional; conditions: BSY-1, 48 h; procedure, shortened: as §1
[41] = test system: NCI-H522; test: Growth inhibition of human NCI-H522 cells after 48 hrs by SRB assay; type: functional; conditions: NCI-H522, 48 h; procedure, shortened: as §1

SMILES: CC(C)C(=O)CC[C@@H](C)[C@H]1[C@@H](O)C[C@@]2(C)[C@@H]3CC[C@H]4C(C)(C)[C@@H](O[C@@H]5O[C@H](CO)[C@@H](O)[C@H](O)[C@H]5O[C@@H]5O[C@@H](C)[C@H](O)[C@@H](O[C@@H]6O[C@H](CO)[C@@H](O)[C@H](O)[C@H]6O)[C@H]5O)CC[C@@]45C[C@@]35C[C@H](O)[C@]12C
inhibition [1]: inactive

SMILES: CC(C)C(=O)CC[C@@H](C)[C@H]1[C@@H](O)C[C@@]2(C)[C@@H]3CC[C@H]4C(C)(C)[C@@H](O[C@@H]5O[C@H](CO)[C@@H](O)[C@H](O)[C@H]5O[C@@H]5O[C@H](CO)[C@@H](O)[C@H](O)[C@H]5O)CC[C@@]45C[C@@]35C[C@H](O)[C@]12C
inhibition [1]: inactive

SMILES: CC(C)C(=O)CC[C@@H](C)[C@H]1[C@@H](O)C[C@@]2(C)[C@@H]3CC[C@H]4C(C)(C)[C@@H](O[C@@H]5O[C@H](CO)[C@@H](O)[C@H](O)[C@H]5O[C@@H]5O[C@H](CO)[C@@H](O)[C@H](O[C@@H]6O[C@H](CO)[C@@H](O)[C@H](O)[C@H]6O)[C@H]5O)CC[C@@]45C[C@@]35C[C@H](O)[C@]12C
inhibition [1]: inactive

SMILES: CC(C)C(=O)CC[C@@H](C)[C@H]1[C@@H](O)C[C@@]2(C)[C@@H]3CC[C@H]4C(C)(C)[C@@H](O[C@@H]5O[C@H](CO)[C@@H](O)[C@H](O)[C@H]5O[C@@H]5O[C@@H](C)[C@H](O)[C@@H](O)[C@H]5O)CC[C@@]45C[C@@]35C[C@H](O)[C@]12C
inhibition [1]: inactive

GI50 [2]: 2190 nM
GI50 [3]: 2190 nM
GI50 [4]: 3240 nM
GI50 [6]: 1550 nM
GI50 [8]: 2240 nM
GI50 [10]: 14800 nM
GI50 [11]: 64600 nM
GI50 [14]: 4790 nM
GI50 [15]: 3090 nM
GI50 [16]: 3310 nM
GI50 [17]: 1910 nM
GI50 [21]: 4790 nM
GI50 [22]: 2400 nM
GI50 [23]: 2690 nM
GI50 [24]: 2000 nM
GI50 [25]: 2000 nM
GI50 [26]: 3470 nM
GI50 [30]: 3800 nM
GI50 [31]: 2040 nM
GI50 [32]: 2090 nM
GI50 [35]: 2750 nM
GI50 [37]: 2400 nM
GI50 [39]: 16600 nM
GI50 [41]: 2880 nM
SMILES: CC(C)C(=O)CC[C@@H](C)[C@H]1[C@@H](O)C[C@@]2(C)[C@@H]3CC[C@H]4C(C)(C)[C@@H](O)CC[C@@]45C[C@@]35C[C@H](O)[C@]12C
GI50 [5]: 3800 nM
GI50 [7]: 2090 nM
GI50 [9]: 2140 nM
GI50 [12]: 5010 nM
GI50 [13]: 2570 nM
GI50 [18]: 1780 nM
IC50 [19]: 1800 nM
GI50 [20]: 1550 nM
GI50 [27]: 6170 nM
GI50 [28]: 2880 nM
GI50 [29]: 2090 nM
GI50 [33]: 2750 nM
GI50 [34]: 3160 nM
GI50 [36]: 1780 nM
GI50 [38]: 1380 nM
GI50 [40]: 1950 nM

SMILES: CC(C)C(=O)CC[C@@H](C)[C@H]1[C@@H](O)C[C@@]2(C)[C@@H]3CC[C@H]4C(C)(C)[C@@H](O[C@@H]5O[C@H](CO)[C@@H](O)[C@H](O)[C@H]5O)CC[C@@]45C[C@@]35C[C@H](O)[C@]12C
IC50 [19]: 9000 nM

SMILES: CC(C)C(=O)CC[C@@H](C)[C@H]1[C@@H](O)C[C@@]2(C)[C@@H]3CC[C@H]4C(C)(C)[C@@H](O[C@@H]5O[C@H](CO[C@@H]6O[C@H](CO)[C@@H](O)[C@H](O)[C@H]6O)[C@@H](O)[C@H](O)[C@H]5O)CC[C@@]45C[C@@]35C[C@H](O)[C@]12C
inhibition [1]: inactive
